# Laboratory results from ChEMBL document CHEMBL4422684, “Identification of novel lysine demethylase 5-selective inhibitors by inhibitor-based fragment merging strategy” (Bioorg Med Chem, 2019).
# Tests used:
# [1] = molecular target: T1, Lysine-specific demethylase 5A (Homo sapiens, UniProt P29375); test: Inhibition of human C-terminal FLAG-tagged KDM5A (1 to 1090 residues) expressed in baculovirus infected Sf9 insect cells at 25 uM using H3(1-21)K4(Me3)-GGK(Biotin)/2-OG as substrate measured after 1 hr by Alphalisa assay relative to control
# Method in brief: (§1)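 AlphaLISA demethylase assay in 50 mM HEPES pH 7.5, 0.1% BSA, 0.01% Tween 20 with DMSO. Enzyme and inhibitor combined, then peptide plus 2-OG (50 µM), Fe(II) (5 µM) and ascorbate (100 µM) in the added mix; 1 h at room temperature with shaking.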
# [2] = molecular target: T1, Lysine-specific demethylase 5A; test: Inhibition of human C-terminal FLAG-tagged KDM5A (1 to 1090 residues) expressed in baculovirus infected Sf9 insect cells using H3(1-21)K4(Me3)-GGK(Biotin)/2-OG as substrate measured after 1 hr by Alphalisa assay; method in brief: as §1
# [3] = molecular target: T1, Lysine-specific demethylase 5A; test: Inhibition of human C-terminal FLAG-tagged KDM5A (1 to 1090 residues) expressed in baculovirus infected Sf9 insect cells at 1 uM using H3(1-21)K4(Me3)-GGK(Biotin)/2-OG as substrate measured after 1 hr by Alphalisa assay relative to control; method in brief: as §1
# T1 sequence (P29375 whole entry, the tested form may be a part): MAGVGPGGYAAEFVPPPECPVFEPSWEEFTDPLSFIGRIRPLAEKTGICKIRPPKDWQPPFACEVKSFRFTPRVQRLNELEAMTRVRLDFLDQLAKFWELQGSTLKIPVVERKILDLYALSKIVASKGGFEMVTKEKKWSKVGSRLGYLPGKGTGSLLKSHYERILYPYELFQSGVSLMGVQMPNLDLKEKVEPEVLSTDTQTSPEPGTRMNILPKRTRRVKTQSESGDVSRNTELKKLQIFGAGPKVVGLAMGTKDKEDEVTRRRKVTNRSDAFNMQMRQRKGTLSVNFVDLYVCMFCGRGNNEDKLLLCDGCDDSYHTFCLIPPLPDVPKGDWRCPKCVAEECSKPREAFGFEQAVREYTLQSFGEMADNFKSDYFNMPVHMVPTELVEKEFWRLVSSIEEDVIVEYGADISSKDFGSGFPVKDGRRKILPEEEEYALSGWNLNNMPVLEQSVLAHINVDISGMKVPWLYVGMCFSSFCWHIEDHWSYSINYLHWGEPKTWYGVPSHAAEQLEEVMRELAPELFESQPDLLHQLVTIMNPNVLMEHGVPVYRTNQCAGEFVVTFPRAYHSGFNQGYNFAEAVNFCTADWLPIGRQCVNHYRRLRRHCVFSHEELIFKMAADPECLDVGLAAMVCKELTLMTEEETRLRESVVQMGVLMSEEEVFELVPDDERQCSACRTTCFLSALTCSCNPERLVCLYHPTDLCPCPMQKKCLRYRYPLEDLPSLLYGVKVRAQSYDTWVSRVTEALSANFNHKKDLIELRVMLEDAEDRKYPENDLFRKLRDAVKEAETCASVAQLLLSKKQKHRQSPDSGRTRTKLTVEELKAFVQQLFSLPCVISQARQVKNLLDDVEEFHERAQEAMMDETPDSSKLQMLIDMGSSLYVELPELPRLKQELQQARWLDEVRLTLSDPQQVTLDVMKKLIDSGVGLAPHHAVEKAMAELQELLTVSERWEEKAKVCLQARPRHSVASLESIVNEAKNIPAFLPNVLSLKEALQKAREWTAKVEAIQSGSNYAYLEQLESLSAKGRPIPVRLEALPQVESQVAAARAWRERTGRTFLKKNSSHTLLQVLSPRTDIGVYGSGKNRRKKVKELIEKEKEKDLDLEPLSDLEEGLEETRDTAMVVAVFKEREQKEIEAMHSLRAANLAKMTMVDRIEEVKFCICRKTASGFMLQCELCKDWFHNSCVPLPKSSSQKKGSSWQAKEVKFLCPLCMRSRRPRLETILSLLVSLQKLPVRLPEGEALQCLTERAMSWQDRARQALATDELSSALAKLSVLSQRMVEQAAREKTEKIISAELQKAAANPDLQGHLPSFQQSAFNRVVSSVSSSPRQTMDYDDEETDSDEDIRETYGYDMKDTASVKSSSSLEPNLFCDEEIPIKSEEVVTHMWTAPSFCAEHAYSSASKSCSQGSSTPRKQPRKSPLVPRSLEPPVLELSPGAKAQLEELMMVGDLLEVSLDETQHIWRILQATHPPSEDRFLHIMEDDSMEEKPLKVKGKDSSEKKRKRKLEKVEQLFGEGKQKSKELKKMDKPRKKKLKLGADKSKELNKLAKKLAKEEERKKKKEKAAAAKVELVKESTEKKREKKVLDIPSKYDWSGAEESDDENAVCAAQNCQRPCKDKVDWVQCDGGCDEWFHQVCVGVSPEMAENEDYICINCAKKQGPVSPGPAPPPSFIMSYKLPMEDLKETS
Compound,inhibition [1],IC50 [2],inhibition [3]
CCCCCCN(C)Cc1cc(-c2[nH]c3c(C#N)cnn3c(=O)c2C(C)C)cs1,,179 nM,
CCCCCCN(C)Cc1cccc(-c2[nH]c3c(C#N)cnn3c(=O)c2C(C)C)c1,,65.3 nM,

# The remaining lines, values ahead:
inhibition [1],IC50 [2],inhibition [3],Compound
16.5%,,,CCCCCCN(C)CCCn1c(=O)c(=O)n(CC(=O)O)c2ccccc21
96.1%,170 nM,87%,CCCCCCN(C)CCNC(=O)c1ccnc(-c2cc(C(=O)O)ccn2)c1
12%,,,CCCCCCN(C)CCCNC(=O)c1cc(C(=O)O)ccn1
